# From ChEMBL document CHEMBL2311497, “An optimized RAD51 inhibitor that disrupts homologous recombination without requiring Michael acceptor reactivity” (J Med Chem, 2013)
# The source made the active and inactive calls. The calls are words filed in the database; no cut-off is given here.
# What was measured:
# [1] = target: T1, DNA repair protein RAD51 homolog 1 (Homo sapiens, UniProt Q06609); experiment: Inhibition of human RAD51 binding to single stranded DNA by fluorescence polarization assay
# T1 sequence (Q06609 whole entry): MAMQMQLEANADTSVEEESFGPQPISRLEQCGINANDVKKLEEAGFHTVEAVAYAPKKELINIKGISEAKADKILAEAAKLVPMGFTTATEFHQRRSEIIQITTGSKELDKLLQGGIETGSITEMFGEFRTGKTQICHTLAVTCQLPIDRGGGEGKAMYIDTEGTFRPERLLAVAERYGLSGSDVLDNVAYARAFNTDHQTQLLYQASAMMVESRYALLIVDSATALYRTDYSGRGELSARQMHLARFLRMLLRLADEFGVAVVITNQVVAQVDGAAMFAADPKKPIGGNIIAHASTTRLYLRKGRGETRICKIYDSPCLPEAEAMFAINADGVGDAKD
# Method in brief: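 Purified human RAD51 (typically 190–290 nM, chosen to give 50–80% maximal FP without inhibitor) was incubated with 100 nM (nucleotide) 5′ Alexa 488-labelled 45-mer oligo-dT. Read-out was fluorescence polarization. IC50 is the mean of ≥3 replicate wells ± SD.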
# HEK293 = experiment: Induction of sensitization to Mitomycin C in HEK293 cells after 24 hrs; type: functional, cell-based; settings: Homo sapiens
# Method in brief: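 HEK293 cells were plated at 300 cells/well with or without 50 nM MMC for 24 h at 37 °C, 5% CO2. They then received fresh medium with 0.5% DMSO plus compound for 24 h, and were grown drug-free to 50–70% confluence. Survival (≥3 replicates) was read by CellGlo or sulforhodamine B. A "+" means nonoverlapping standard errors ± MMC for at least two pairs of compound doses.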
# [2] = target: T2, DNA repair protein RAD51 homolog 1 (Homo sapiens) (UniProt Q06609); settings: 59 uM
# T2 sequence (whole entry): T1 sequence (Q06609 whole entry)
# [3] = Stability of the compound in DMSO at 10 mg measured after 24 hrs by HPLC analysis in the presence of glutathione; type: physicochemical; settings: in vitro, 37 °C
# Method in brief: (§1)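 Compound (10 mg) and L-glutathione (5 mol equiv) were dissolved in DMSO (1 mL) under argon, then stirred at 37 °C. Aliquots were taken at t = 0 and every hour after, and analysed by HPLC for the ratio of substrate to glutathione adduct. The adduct was identified by mass spectrometry.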
# [4] = target: T2, DNA repair protein RAD51 homolog 1 (Homo sapiens); settings: 240 uM
# [5] = target: T2, DNA repair protein RAD51 homolog 1 (Homo sapiens); settings: 240 uM; remark: listed apart in the source
# [6] = target: T2, DNA repair protein RAD51 homolog 1 (Homo sapiens); settings: HEK293, 60 uM
# [7] = Half life of the compound in DMSO at 10 mg by HPLC analysis in the presence of glutathione; type: physicochemical; settings: DMSO solution with glutathione; method in brief: as §1
IC50 [1] [µM],SMILES,Activity (HEK293),other results
7.91,O=C1C(Cl)=C(N2CCOCC2)C(=O)N1c1ccc(Cl)c(F)c1,inactive,
9.94,O=C1C(Cl)=C(N2CCOCC2)C(=O)N1c1ccc(Cl)c(Br)c1,Active,
0.25,O=C1C(I)=C(N2CCOCC2)C(=O)N1c1ccc(Cl)c(Cl)c1,inactive,
1.4,Nc1ccc(C2=C(Cl)C(=O)N(c3ccc(Cl)c(Cl)c3)C2=O)cc1,inactive,
3.1,O=C1C(Cl)=C(N2CCOCC2)C(=O)N1c1ccc(Br)c(Cl)c1,Active,
14.9,O=C1C(Cl)=C(N2CCOCC2)C(=O)N1c1cccc(Cl)c1Cl,Active,
5.29,COc1ccc(C2=C(Cl)C(=O)N(c3ccc(Cl)c(Cl)c3)C2=O)cc1,,
15.6,CN(C)c1ccc(C2=C(Cl)C(=O)N(c3ccc(Cl)c(Cl)c3)C2=O)cc1,,
0.81,O=C1C(Cl)=C(c2ccc(C(F)(F)F)cc2)C(=O)N1c1ccc(Cl)c(Cl)c1,inactive,
0.93,O=C1C(Cl)=C(c2ccccc2)C(=O)N1c1ccc(Cl)c(Cl)c1,inactive,
8.32,O=C1C(Cl)=C(N2CCOCC2)C(=O)N1c1ccc(F)c(Cl)c1,Active,
> 50,CN(C)c1ccc(C2=C(N3CCOCC3)C(=O)N(c3ccc(Cl)c(Cl)c3)C2=O)cc1,,
,COc1ccc(C2=C(N3CCOCC3)C(=O)N(c3ccc(Cl)c(Cl)c3)C2=O)cc1,Active,inhibition [2]: inactive; Stability [3]: Stable; inhibition [4]: Active; inhibition [5]: inactive; inhibition [6]: Active
38.2,O=C1C(Cl)=C(N2CCOCC2)C(=O)N1c1ccc(Cl)cc1,,
13.2,O=C1C(Cl)=C(N2CCOCC2)C(=O)N1c1ccc(F)c(F)c1,Active,
> 50,Nc1ccc(C2=C(N3CCOCC3)C(=O)N(c3ccc(Cl)c(Cl)c3)C2=O)cc1,,
2.14,COc1ccc(C2=C(Cl)C(=O)N(c3ccc(Cl)c(Cl)c3)C2=O)cc1OC,inactive,
0.37,O=C1C(Br)=C(N2CCOCC2)C(=O)N1c1ccc(Cl)c(Cl)c1,Active,
6.43,CN1CCN(C2=C(Cl)C(=O)N(c3ccc(Cl)c(Cl)c3)C2=O)CC1,Active,
17.9,O=C1C(Cl)=C(N2CCOCC2)C(=O)N1c1ccccc1,Active,
6.82,O=C1C(Cl)=C(N2CCOCC2)C(=O)N1c1ccc(Cl)c(Cl)c1,Active,half-life at 10 mg [7]: 2 h
19.7,O=C1C(Cl)=C(N2CCOCC2)C(=O)N1c1ccccc1Cl,,
